Bioassay records (PubChem)
Hits are enriched below; roughly 1.9% of the tested compounds scored in any of these assays.
NadD block: blocks S. aureus nicotinate mononucleotide adenylyltransferase; AID 602399; hit rate 0.78% among 360,000; inhibition, % at 20 µM; purified NadD enzyme, colorimetric absorbance read-out; in the data active = inhibition above about 26%
core dimer inh: HCV core protein dimerization inhibition; TR-FRET GST/Flag-core106 dimerization, 1536-well; AID 1899; inhibition, % at 5 µM; hit rate 0.33% among 300,000;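 active = inhibition above the mean of all tested compounds plus 3 SD, set per screening campaign, cut at about 45% in these data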
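Test system: GST/Flag-tagged HCV core106 proteins; Medium: KF-containing HEPES buffer, pH 7.45, DTT, CHAPS, BSA; Times: compound-protein-antibody incubation 4 h at 22.5 °C; Detection: TR-FRET 671 and 617 nm emission; Benchmarks: wells lacking GST-core106 and wells with excess unlabelled core106.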
IMP-1 inh-1: inhibitors of Pseudomonas aeruginosa IMP-1 metallo-beta-lactamase; hit rate 0.45% among 290,000; AID 1556; inhibition, % at 5.6 µM; purified IMP-1, nitrocefin hydrolysis, epi-absorbance fluorescence;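 active = inhibition above the mean plus 3 SD of all compounds in the same screening run, cut at about 4.5% in these data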;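 note: 0% = IMP-1 with DMSO and 100% = DMSO wells lacking enzyme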
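System: purified IMP-1 / Input: IMP-1 dispensed at 0.2 nM / Medium: 50 mM HEPES pH 7.1, 50 µM ZnSO4, 0.05% Brij 35 / Timing: 15 min enzyme–compound preincubation, then 25 min nitrocefin reaction, 25 °C / Technique: plate fluorescence quenching by hydrolysis product, ex 480/em 530 nm / Repeats: singlicate testing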
VIM-2 inh: inhibitors of Pseudomonas aeruginosa VIM-2 metallo-beta-lactamase. purified VIM-2, nitrocefin hydrolysis, epi-absorbance fluorescence. inhibition, % at 5.6 µM. hit rate 0.89% among 290,000;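 active = inhibition above the mean of all tested compounds plus 3 SD, cutoff set per screening run, cut at about 7.5% in these data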;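 note: red hydrolysis product quenches plate fluorescence so inhibitors raise well fluorescence; 0% = enzyme with DMSO and 100% = DMSO without enzyme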
IMP-1 inh-2: selectivity counter-screen for VIM-2 inhibitors: IMP-1 metallo-beta-lactamase inhibitors | AID 1856 | purified IMP-1, nitrocefin hydrolysis, epi-absorbance fluorescence | shares compounds with VIM-2 inh | 1,300 tested, under 10 active | inhibition, % at 5.6 µM; call rule not given here;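 note: 0% = enzyme with vehicle and 100% = vehicle without enzyme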
VIM-2 FRET inh: inhibits VIM-2 in FRET assay to exclude epi-absorbance artifacts; shares compounds with VIM-2 inh; purified VIM-2, CCF2 FRET substrate hydrolysis; inhibition, % at 5.6 µM; hit rate 23% among 1,300; AID 1857;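 active = inhibition above the mean of all tested compounds plus 3 SD, cut at about 19% in these data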;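 note: 0% = VIM-2 plus DMSO and 100% = no enzyme wells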
TEM-1 inh: blocks E. coli TEM-1 beta-lactamase in VIM-2 selectivity screen; shares compounds with VIM-2 inh; Purified TEM-1, nitrocefin hydrolysis, epi-absorbance fluorescence; inhibition, % at 5.6 µM; hit rate 3% among 1,300; AID 1866;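 active = inhibition above that campaign's mean inhibition plus 3 SD, cut at about 0.46% in these data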;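 note: 0% = TEM-1 with DMSO and 100% = TEM-1 with 100 µM potassium clavulanate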
Target sequence (P62593 whole entry, looked up): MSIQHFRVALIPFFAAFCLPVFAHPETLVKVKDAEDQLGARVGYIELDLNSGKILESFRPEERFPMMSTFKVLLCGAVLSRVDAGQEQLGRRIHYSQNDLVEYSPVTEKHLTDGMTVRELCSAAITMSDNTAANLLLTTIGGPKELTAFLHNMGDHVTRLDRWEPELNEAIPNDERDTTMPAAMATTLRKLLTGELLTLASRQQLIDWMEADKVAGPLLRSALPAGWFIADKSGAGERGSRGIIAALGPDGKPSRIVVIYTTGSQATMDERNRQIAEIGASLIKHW
VIM-2 confirm 2: confirmation of P. aeruginosa VIM-2 metallo-beta-lactamase inhibitors; hit rate 96% among 1,300; inhibition, % at 5.6 µM; purified VIM-2, nitrocefin hydrolysis, epi-absorbance; shares compounds with VIM-2 inh;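 active = inhibition of the VIM-2 beta-lactamase enzyme above about 11% from the earlier first-round screen, limit read from the data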;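 note: 0% = VIM-2 with DMSO and 100% = buffer wells without enzyme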
An asterisk follows results filed as active.

What do the screens show for `CN(C)CCNC(=O)c1ccc(-c2nn(C)c(=O)c3ccccc23)cc1`?
NadD block: -0.4; core dimer inh: -7.0; IMP-1 inh-1: -2.9; VIM-2 inh: 32.3*; IMP-1 inh-2: -3.1; VIM-2 FRET inh: -1.4; TEM-1 inh: -4.6; VIM-2 confirm 2: 49.9*

How did CC(=O)c1ccc(NC(=O)c2ccc(-n3cnnn3)cc2)cc1 do in these assays?
NadD block: -3.0

How did O=C(NC(Cc1c[nH]c2ccccc12)C(=O)O)c1cccs1 (stereo not drawn) do in these assays?
NadD block: -4.1; core dimer inh: -5.0; IMP-1 inh-1: -0.6; VIM-2 inh: -2.8

Results for CN1CCN(c2ccc(-c3ccc4ccccc4n3)cc2)CC1 ?
NadD block: -2.6; IMP-1 inh-1: -1.9; VIM-2 inh: 68.2*; IMP-1 inh-2: -2.1; VIM-2 FRET inh: 2.9; TEM-1 inh: -5.0; VIM-2 confirm 2: 80.8*

How did CC(=NCCCn1ccnc1)c1c(C)[nH]n(-c2ccc([N+](=O)[O-])cc2)c1=O do in these assays?
NadD block: -3.6; core dimer inh: -1.3; IMP-1 inh-1: -2.5; VIM-2 inh: 12.5*; IMP-1 inh-2: -1.8; VIM-2 FRET inh: -15.8; TEM-1 inh: -3.0; VIM-2 confirm 2: 34.1*

How did Cc1cc(C)n2c(Br)c(CSc3nc4ccccc4s3)nc2n1 do in these assays?
NadD block: 8.2; core dimer inh: 28.7; IMP-1 inh-1: -1.6; VIM-2 inh: 23.2*; IMP-1 inh-2: -3.2; VIM-2 FRET inh: 68.9*; TEM-1 inh: -6.1; VIM-2 confirm 2: 47.4*

Results for O=C(CN1C(=O)NC(c2ccccc2)(c2ccccc2)C1=O)NCc1ccc(F)cc1 ?
NadD block: -2.7

How did CCOc1ccc(/C=C2\SC(=S)NC2=O)cc1OC do in these assays?
NadD block: 0.4; core dimer inh: 2.3; IMP-1 inh-1: -3.7; VIM-2 inh: -2.8

How did CN(C)CCNS(=O)(=O)c1ccc(N2CCN(c3ccc(F)cc3)CC2)c([N+](=O)[O-])c1 do in these assays?
NadD block: -11.7; core dimer inh: -11.6; IMP-1 inh-1: -3.4; VIM-2 inh: 15.3*; IMP-1 inh-2: -2.6; VIM-2 FRET inh: 33.5*; TEM-1 inh: -7.6; VIM-2 confirm 2: 24.4*

How did O=C(O)c1ccc2c(=O)[nH]c(CCl)nc2c1 do in these assays?
NadD block: 1.4; core dimer inh: -0.5; IMP-1 inh-1: -3.2; VIM-2 inh: -0.4

What do the screens show for `Cc1nccc(-c2ccc(-n3cnc4ccccc43)cc2)n1`?
NadD block: -3.9; core dimer inh: 0.2; IMP-1 inh-1: 0.2; VIM-2 inh: 17.1*; IMP-1 inh-2: -2.6; VIM-2 FRET inh: -2.5; TEM-1 inh: -5.8; VIM-2 confirm 2: 33.4*

What do the screens show for `CC(Oc1cc2oc(=O)c3c(c2cc1Cl)CCC3)C(=O)NC1CC(C)(C)NC(C)(C)C1` (stereo not drawn)?
NadD block: -1.8; core dimer inh: -2.2; IMP-1 inh-1: -5.4; VIM-2 inh: 25.0*; IMP-1 inh-2: -1.9; VIM-2 FRET inh: -3.9; TEM-1 inh: -1.7; VIM-2 confirm 2: 34.9*

Results for CCOC(=O)c1c(C)n(C)c2ccc(OCC(O)CN3CCN(C)CC3)cc12 (stereo not drawn) ?
NadD block: -3.4; core dimer inh: 0.3; IMP-1 inh-1: 3.0; VIM-2 inh: 69.1*; IMP-1 inh-2: -2.9; VIM-2 FRET inh: 4.1; TEM-1 inh: -6.0; VIM-2 confirm 2: 74.6*

Results for Cc1nn2c(N3CCN(CCO)CC3)c3c(nc2c1-c1ccccc1)CCCC3 ?
NadD block: -6.0; core dimer inh: -4.5; IMP-1 inh-1: -3.5; VIM-2 inh: 37.4*; IMP-1 inh-2: -3.5; VIM-2 FRET inh: -3.7; TEM-1 inh: -6.7; VIM-2 confirm 2: 59.5*

How did Cn1c2ccccc2c2nnc(SCC(=O)Nc3cccc(C(=O)O)c3)nc21 do in these assays?
NadD block: -1.4; core dimer inh: 2.1; IMP-1 inh-1: -2.2; VIM-2 inh: 5.3
